The values below come from ChEMBL document CHEMBL3769366, “Novel tricyclic pyrazolo[1,5-d][1,4]benzoxazepin-5(6H)-one: Design, synthesis, model and use as hMAO-B inhibitors” (Bioorg Med Chem, 2016).

The species named for one data set is Homo sapiens. Kind of data set: Selectivity index, ratio of IC50 for recombinant human microsomal MAO-A to recombinant human microsomal MAO-B.
Data set [1] addresses T1, Amine oxidase [flavin-containing] A (Homo sapiens, UniProt P21397).
T1 sequence (P21397 whole entry): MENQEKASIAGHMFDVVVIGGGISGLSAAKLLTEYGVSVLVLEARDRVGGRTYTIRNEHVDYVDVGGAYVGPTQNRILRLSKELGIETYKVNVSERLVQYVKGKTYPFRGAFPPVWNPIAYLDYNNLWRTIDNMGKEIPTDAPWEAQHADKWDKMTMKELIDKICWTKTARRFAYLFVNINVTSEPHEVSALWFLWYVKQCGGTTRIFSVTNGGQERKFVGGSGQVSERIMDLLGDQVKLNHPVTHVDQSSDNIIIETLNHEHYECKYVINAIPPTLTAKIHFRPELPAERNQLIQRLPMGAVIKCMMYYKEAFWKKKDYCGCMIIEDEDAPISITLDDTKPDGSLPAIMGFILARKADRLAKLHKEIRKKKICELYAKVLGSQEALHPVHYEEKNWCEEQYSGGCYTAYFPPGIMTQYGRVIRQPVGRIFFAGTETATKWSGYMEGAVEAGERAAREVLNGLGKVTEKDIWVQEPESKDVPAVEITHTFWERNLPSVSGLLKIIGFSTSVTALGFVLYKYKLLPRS
The data set can be described thus: Inhibition of recombinant human microsomal MAO-A expressed in baculovirus-infected insect cells using p-tyramine as substrate assessed as H2O2 production at 60 uM pretreated for 15 mins followed by addition of Amplex Red, horseradish peroxidase and substrate measured for 15 mins by fluorimetric method. As to conditions: 0.25 h; call rule not given here. In a few lines:
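Human MAO-A from microsomes of insect cells infected with recombinant baculovirus, 1.1 µg protein, adjusted to a rate of 165 pmol p-tyramine/min. Inhibitors in 0.05 M sodium phosphate pH 7.4, preincubated 15 min at 37 °C. Reaction started with 200 µM Amplex Red, 1 U/mL HRP and 1 mM p-tyramine. H2O2-derived resorufin fluorescence (ex 545/em 590 nm) read over 15 min at 37 °C, linear phase.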

Data set [2] has as its target T2, Amine oxidase [flavin-containing] B (Homo sapiens, UniProt P27338).
T2 sequence (P27338 whole entry): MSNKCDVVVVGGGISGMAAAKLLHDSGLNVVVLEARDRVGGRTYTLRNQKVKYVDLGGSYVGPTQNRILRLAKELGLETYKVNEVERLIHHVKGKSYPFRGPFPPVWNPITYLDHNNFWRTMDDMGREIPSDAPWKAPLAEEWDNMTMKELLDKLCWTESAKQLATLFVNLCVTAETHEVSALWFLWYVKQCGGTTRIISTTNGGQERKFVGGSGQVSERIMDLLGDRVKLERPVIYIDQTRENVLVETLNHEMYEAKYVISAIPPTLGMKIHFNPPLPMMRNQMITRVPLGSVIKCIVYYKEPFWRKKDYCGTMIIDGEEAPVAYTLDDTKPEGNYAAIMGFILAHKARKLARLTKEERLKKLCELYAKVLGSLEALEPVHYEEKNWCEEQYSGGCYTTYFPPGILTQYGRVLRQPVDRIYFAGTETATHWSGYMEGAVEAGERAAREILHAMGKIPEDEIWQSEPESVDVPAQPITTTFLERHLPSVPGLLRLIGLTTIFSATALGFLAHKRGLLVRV
Kind of data set: Inhibition of recombinant human microsomal MAO-B expressed in baculovirus-infected insect cells using p-tyramine as substrate assessed as H2O2 production pretreated for 15 mins followed by addition of Amplex Red, horseradish peroxidase and substrate measured for 15 mins by fluorimetric method. Format: cell-based.

Data set [3] has as its target T1, Amine oxidase [flavin-containing] A. Kind of data set: Inhibition of recombinant human microsomal MAO-A expressed in baculovirus-infected insect cells using p-tyramine as substrate assessed as H2O2 production pretreated for 15 mins followed by addition of Amplex Red, horseradish peroxidase and substrate measured for 15 mins by fluorimetric method.
Data set [4] has as its target T2, Amine oxidase [flavin-containing] B. The data set can be described thus: Inhibition of recombinant human microsomal MAO-B expressed in baculovirus-infected insect cells using p-tyramine as substrate assessed as H2O2 production at 60 uM pretreated for 15 mins followed by addition of Amplex Red, horseradish peroxidase and substrate measured for 15 mins by fluorimetric method. As to conditions: 0.25 h.

As for `O=C1COc2ccc(Cl)cc2C2CC(c3ccccc3)=NN12` (stereo not given), in the data set listed under Homo sapiens, the Ratio IC50 was 23.4. For the same compound, the “inhibition (INH)” value in data set [1] was “Not Active”. Moreover, the concentration for half-maximal inhibition (IC50) in data set [2] amounted to 2.57 µM.
The matching figures for `CC(C)c1ccc(C2=NN3C(=O)COc4ccccc4C3C2)cc1` (stereo not given): 17, “Not Active” and 3.52 µM.
Consider `O=C1COc2ccccc2C2CC(c3ccccc3)=NN12` (stereo not given), for which, in the data set listed under Homo sapiens, the Ratio IC50 was determined as 0.8. Further, the half-inhibitory concentration (IC50) came to 2.19 µM in data set [3] and 2.88 µM in data set [2].
For the compound `Cc1ccc(C2=NN3C(=O)C(C)Oc4ccccc4C3C2)cc1` (stereo not given), in the data set listed under Homo sapiens, the Ratio IC50 was determined as 1.3. Moreover, in data set [1], the “inhibition (INH)” value is “Not Active”. The half-inhibitory concentration (IC50) in data set [2] is 45.2 µM.
Turning to `CC1Oc2ccccc2C2CC(c3ccccc3Cl)=NN2C1=O` (stereo not given), the Ratio IC50 in the data set filed under Homo sapiens is 11.7. Also, the figures for the IC50 in data set [3] and in data set [2] were 4.05 µM and 0.348 µM, respectively.
Consider `CC1Oc2ccccc2C2CC(c3ccc(Cl)cc3)=NN2C1=O` (stereo not given), for which, in the data set listed under Homo sapiens, the Ratio IC50 turned out to be 133. For the same compound, the “inhibition (INH)” value in data set [1] is “Not Active”. Besides, in data set [2], the IC50 came out at 0.452 µM.
Turning to `Cc1ccc(C2=NN3C(=O)COc4ccccc4C3C2)cc1` (stereo not given), the “inhibition (INH)” value in data set [1] was “Not Active”. In addition, in data set [4], the INH result was “Not Active”.
For the compound `O=C1COc2ccccc2C2CC(c3ccc(Cl)cc3)=NN12` (stereo not given), in the data set listed under Homo sapiens, the Ratio IC50 was found to be 0.9. Moreover, in data set [3], the 50% inhibitory concentration (IC50) is 53.3 µM. In addition, the INH entry in data set [4] is “Not Active”.
As to `O=C1COc2ccc(Cl)cc2C2CC(c3ccc(Cl)cc3)=NN12` (stereo not given), the Ratio IC50 in the data set listed under Homo sapiens was found to be 9.3. For the same compound, the half-inhibitory concentration (IC50) in data set [3] worked out at 4.71 µM; in data set [2], 0.504 µM.
The matching figures for `O=C1COc2ccc(Cl)cc2C2CC(c3ccc(F)cc3)=NN12` (stereo not given): 19.2, 4.65 µM and 0.242 µM.
Taken in the same sequence, the figures for `COc1ccc(C2=NN3C(=O)COc4c(Br)cc(Br)cc4C3C2)cc1` (stereo not given) were 10.2, 4.76 µM and 0.467 µM.
Consider `Cc1ccccc1C1=NN2C(=O)COc3ccccc3C2C1` (stereo not given), for which the “inhibition (INH)” value in data set [1] is “Not Active”. Besides, in data set [4], the INH entry is “Not Active”.
Consider `O=C1COc2ccccc2C2CC(c3ccccc3Cl)=NN12` (stereo not given), for which the Ratio IC50 in the data set listed under Homo sapiens is 42.1. For the same compound, the values for the IC50 in data set [3] and in data set [2] were 55.7 µM and 1.32 µM, respectively.
As for `CC1Oc2ccccc2C2CC(c3ccc(F)cc3)=NN2C1=O` (stereo not given), in the data set filed under Homo sapiens, the Ratio IC50 is 271. In addition, the “inhibition (INH)” value in data set [1] is “Not Active”. Moreover, the 50% inhibitory concentration (IC50) in data set [2] was 0.221 µM.
The matching figures for `COc1ccc(C2=NN3C(=O)COc4ccc(Cl)cc4C3C2)cc1` (stereo not given): 22, “Not Active” and 2.72 µM.
The matching figures for `O=C1COc2ccc(Cl)cc2C2CC(c3ccccc3F)=NN12` (stereo not given): 103, “Not Active” and 0.584 µM.
In the case of `COc1ccc(C2=NN3C(=O)C(C)Oc4ccccc4C3C2)cc1` (stereo not given), the “inhibition (INH)” value in data set [1] is on record as “Not Active”. Further, the INH entry in data set [4] is given as “Not Active”.
For `O=C1COc2ccccc2C2CC(c3ccc(F)cc3)=NN12` (stereo not given), in the data set listed under Homo sapiens, the Ratio IC50 amounted to 33.7. In addition, the “inhibition (INH)” value in data set [1] was “Not Active”. Also, the IC50 in data set [2] came to 1.78 µM.
For `Cc1ccc(C2=NN3C(=O)COc4ccc(Cl)cc4C3C2)cc1` (stereo not given), the Ratio IC50 in the data set listed under Homo sapiens worked out at 2.4. For the same compound, the results for the 50% inhibitory concentration (IC50) in data set [3] and in data set [2] were 3.9 µM and 1.63 µM, respectively.
Take `COc1ccc(C2=NN3C(=O)COc4ccccc4C3C2)cc1` (stereo not given): the “inhibition (INH)” value in data set [1] was “Not Active”. The INH result in data set [4] is “Not Active”.
Turning to `C#CCN(C)[C@H](C)Cc1ccccc1` [SELEGILINE], the “inhibition (INH)” value in data set [1] was “Not Active”.
In the case of `CC1Oc2ccccc2C2CC(c3ccccc3)=NN2C1=O` (stereo not given), in the data set listed under Homo sapiens, the Ratio IC50 was 1.7. Further, in data set [1], the “inhibition (INH)” value is listed as “Not Active”. In data set [2], the IC50 was determined as 34.7 µM.

For orientation: IC50 means the point on the concentration scale where inhibition reaches its midpoint.
